By inhibition is commonly meant how much of the control response was suppressed.

In data set [1] the test system is HT-22. The data set is described as follows: Neuroprotective activity in mouse HT22 cells assessed as inhibition of amyloid beta-induced cytotoxicity by measuring cell viability at 10 uM after 18 hrs by MTT assay. It counts as functional. Conditions: HT-22, 18 h. The essentials:
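Aβ peptide was pretreated in HFIP, dried to a film, redissolved in DMSO, and aggregated at 200 µM in PBS for 24 h at 4 °C. HT22 cells (5000/well) were exposed the next day to 2 µM aggregated Aβ plus 10 µM compound for 18 h. Viability was read by MTT at 570 nm, and percent inhibition was calculated against Aβ with vehicle. Triplicate.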

Data set [2] deals with Advanced glycosylation end product-specific receptor (Homo sapiens) (UniProt Q15109). Description: Inhibition of human RAGE-amyloid beta-42 interaction at 4 uM preincubated for 30 mins measured after 1 hr by FRET assay relative to control. The essentials:
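Biotinylated human RAGE (2.5 µg) was premixed with 200 ng Cy3-streptavidin in PBS for 30 min at rt. Aβ42-FITC (50 µL of 40 nM) and compound (50 µL of 4 µM) were then added, in 200 µL final volume with 0.1% DMSO. Fluorescence was read 1 h later. FRET efficiency was computed from donor emission with and without acceptor, and percent inhibition was taken against vehicle. Triplicate.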

The subject of data set [3] is HT-22. The data set is described as follows: (§1) Cytotoxicity against mouse HT22 cells assessed as cell viability at 10 uM after 18 hrs by MTT assay. It counts as cell-based. Conditions: ht-22, 18 h, 10 µM. The essentials: (§2)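 HT22 cells were grown in DMEM with 10% FBS and penicillin/streptomycin at 37 °C in 5% CO2, and seeded at 5000 cells/well. Next day they were exposed to 10 µM compound for 18 h. MTT was then added for 3 h, formazan dissolved in acidic 2-propanol, and OD read at 570 nm. Viability is blank-corrected absorbance relative to control. Run in triplicate.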
(Tetrazolium assays rely on reduction of a dye to a coloured formazan, in cell work by metabolically active cells.)

The nature of data set [4]: Solubility of the compound in water. The format is physicochemical. The following applies: buffer.
For data set [5], the system named is Mus musculus. Description: Antialzheimer activity in APPsw/PS1 transgenic mouse assessed as reduction of total amyloid beta 1-40 level in brain homogenates at 50 mg/kg, po administered every 2 days for 4 weeks by ELISA. It counts as functional, organism-based. The procedure, abridged: (§3)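 Male APPsw/PS1 mice, 34 weeks old (n = 4–5), dosed by gavage at 50 mg/kg every 2 days for 4 weeks. Total Aβ1–40 and Aβ1–42 were measured by ELISA kit. Results given as mean ± SD.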
In general terms: ELISA stands for enzyme-linked immunosorbent assay.

In data set [6] the test system is Mus musculus. Description: Antialzheimer activity in APPsw/PS1 transgenic mouse assessed as reduction of total amyloid beta 1-42 level in brain homogenates at 50 mg/kg, po administered every 2 days for 4 weeks by ELISA. The format is functional, organism-based. The procedure, abridged:
as §3

Data set [7] concerns Mus musculus. The data set is described as follows: Toxicity in APPsw/PS1 transgenic mouse at 50 mg/kg, po administered every 2 days for 4 weeks. The following applies: in vivo. It counts as organism-based.
The subject of data set [8] is Mus musculus. The data set is described as follows: Antialzheimer activity in APPsw/PS1 transgenic mouse assessed as reduction of total amyloid beta 1-40 level in brain homogenates at 50 mg/kg, po administered every 2 days for 4 weeks by ELISA.
Data set [9] deals with Mus musculus. The data set is described as follows: Antialzheimer activity in APPsw/PS1 transgenic mouse assessed as reduction of total amyloid beta 1-42 level in brain homogenates at 50 mg/kg, po administered every 2 days for 4 weeks by ELISA.
The nature of data set [10]: as §1. The format is cell-based, HT-22. The following applies: HT22 cells, read-out: Activity. The procedure, abridged: as §2

Each structure is given as a SMILES string. Activity calls are given as the source filed them. The calls are words filed in the database; no cut-off is given here.

Chain of Advanced glycosylation end product-specific receptor (Homo sapiens) (Q15109 whole entry): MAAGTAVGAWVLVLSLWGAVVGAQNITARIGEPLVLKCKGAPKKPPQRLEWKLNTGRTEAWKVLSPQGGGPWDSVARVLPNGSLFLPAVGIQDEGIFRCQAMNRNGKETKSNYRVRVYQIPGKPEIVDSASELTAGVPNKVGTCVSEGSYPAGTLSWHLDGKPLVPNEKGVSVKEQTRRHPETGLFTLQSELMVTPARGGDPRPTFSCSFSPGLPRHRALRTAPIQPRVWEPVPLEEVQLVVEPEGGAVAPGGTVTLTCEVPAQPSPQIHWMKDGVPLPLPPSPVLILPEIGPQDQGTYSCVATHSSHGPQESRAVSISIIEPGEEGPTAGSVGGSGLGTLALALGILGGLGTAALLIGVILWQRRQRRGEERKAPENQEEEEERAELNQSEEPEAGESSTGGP

Take `CC(C)(C)OC(=O)N1CCN(CCCOc2ccc(-c3nc4ccc(Oc5cccc(C(F)(F)F)c5)cc4o3)cc2)CC1`: in data set [1], the inhibition at 10 µM came to 56.2%. For the same compound, the inhibition in [2] was determined as 22.8%. For the same compound, the Activity result in data set [3] is “Non-toxic”.
In the case of `Clc1ccc(Oc2ccc3nc(-c4ccc(OCCCN5CCC(c6ccccc6)CC5)cc4)oc3c2)cc1`, the inhibition result in data set [2] is “inactive”. Further, the solubility entry in data set [4] was “Insoluble”. In [3], the Activity entry is listed as “Non-toxic”.
The like results for `Clc1ccc(Oc2ccc3nc(-c4ccc(OCCCN5CCN(c6ccccc6)CC5)cc4)oc3c2)cc1` were, in that order, “inactive”, “Insoluble” and “Non-toxic”.
Regarding `CC(C)(C)OC(=O)N1CCN(CCCOc2ccc(-c3nc4ccc(Oc5ccc(Cl)cc5)cc4o3)cc2)CC1`, the inhibition at 10 µM in [1] turned out to be 65%. The compound further returned an inhibition in [2] of 40%. The Activity result in [3] and in data set [7] was “Non-toxic” in each case. For the same compound, the result in data set [5], in data set [6], in data set [8] and in data set [9] was Active.
On to `CC(C)(C)OC(=O)N1CCN(CCOc2ccc(-c3nc4ccc(Oc5ccc(Cl)cc5)cc4o3)cc2)CC1`, for which the inhibition at 10 µM in [1] came to 50.6%. In addition, in data set [2], the inhibition is 24.6%. Further, the Activity result in [3] is “Non-toxic”.
In turn, `Clc1ccc(Oc2ccc3nc(-c4ccc(OCC5CCN(Cc6ccccc6)CC5)cc4)oc3c2)cc1` displayed an inhibition in data set [2] of 5.1%. The solubility entry in [4] is “Insoluble”. The viability at 18 h, 10 µM in data set [10] was determined as 82.4%.
For `Clc1ccc(Oc2ccc3nc(-c4ccc(OCCCN5CCN(c6ncccn6)CC5)cc4)oc3c2)cc1` the same measures were 25.1%, “Insoluble” and 25.1%.
Take `CC(C)(C)OC(=O)N1CCN(CCCOc2ccc(-c3nc4ccc(Oc5ccc(F)cc5)cc4o3)cc2)CC1`: in [1], the inhibition at 10 µM stood at 62.3%. This compound also yielded an inhibition in [2] of 21%. For the same compound, the viability at 18 h, 10 µM in data set [10] amounted to 15.2%.
For the compound `CC(C)OC(=O)N1CCN(CCCOc2ccc(-c3nc4ccc(Oc5ccc(Cl)cc5)cc4o3)cc2)CC1`, the inhibition at 10 µM in data set [1] was 54.4%. This compound returned an inhibition in data set [2] of 25.9%. Also, the Activity result in [3] is on record as “Non-toxic”.
For `CCN1CCC(Oc2ccc(-c3nc4ccc(Oc5ccc(Cl)cc5)cc4o3)cc2)CC1`, in data set [2], the inhibition is 15.3%. Besides, in data set [10], the viability at 18 h, 10 µM came to 38.2%.
The like results for `Clc1ccc(Oc2ccc3nc(-c4ccc(OCC5CCNCC5)cc4)oc3c2)cc1` were, in that order, “inactive” and 29%.
For `CC(C)(C)OC(=O)N1CCN(CCCOc2ccc(-c3nc4ccc(Oc5ccc(C(F)(F)F)cc5)cc4o3)cc2)CC1` the same measures were 27.8% and 7.9%.
The like results for `CC(=O)N1CCC(COc2ccc(-c3nc4ccc(Oc5ccc(Cl)cc5)cc4o3)cc2)CC1` were, in that order, “inactive” and 32.7%.
`Clc1ccc(Oc2ccc3nc(-c4ccc(OC5CCNCC5)cc4)oc3c2)cc1` displayed an inhibition in data set [2] of 20.6%. The viability at 18 h, 10 µM in [10] came to 20.6%.

The values above are taken from ChEMBL document CHEMBL3593222, “6-Phenoxy-2-phenylbenzoxazoles, novel inhibitors of receptor for advanced glycation end products (RAGE)” (Bioorg Med Chem, 2015).
